Measured values: ChEMBL document CHEMBL3872222, “Synthesis of novel curcuminoids accommodating a central β-enaminone motif and their impact on cell growth and oxidative stress” (Eur J Med Chem, 2016)
pIC50: −log10 of the molar value. In brackets after ≈: the same amount, converted by molar mass.

Assays:
Caco-2 [1] = assay: Effect on oxidative stress in undifferentiated human Caco2 cells assessed as intracellular ROS level at 10 uM after overnight incubation by DCFH-DA staining based fluorescence assay relative to control; assay type: functional
Outline: (§1)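 Cells grown in DMEM+glutamax, 1% NEAA, 1% P/S, 10% FBS; seeded 20000/well, treated at confluency overnight in serum-free medium, DMSO under 0.1% final. Loaded with 20 μM DCFH-DA 30 min at 37 °C, 10% CO2; washed, phenol red-free medium 1 h, then serum-free medium; fluorescence ex 485/em 535 nm. Percent of untreated; two-tailed unequal-variance t-test, n≥6.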

EA.hy 926 [2] = assay: Effect on oxidative stress in human EAhy926 cells assessed as intracellular ROS level at 10 uM after overnight incubation by DCFH-DA staining based fluorescence assay relative to control; assay type: functional; outline: as §1
[3] = Growth inhibition of CHOK1 cells assessed as mitochondrial activity measured after 72 hrs by MTT assay; assay type: functional, cell-based; details: Cricetulus griseus, CHO-K1, 72 h
Outline: (§2)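 Seeded 20000 cells/well in DMEM+glutamax, NEAA, P/S, FBS; after 1 day treated 1, 5, 10, 25 μM in serum-free medium (DMSO under 0.1%) for 3 days. MTT (5 mg/ml in PBS) 2 h at 37 °C, 10% CO2 in dark; formazan dissolved in DMSO, absorbance 570 nm; triplicate; IC50 derived.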

HT-29 [4] = assay: Effect on oxidative stress in human HT-29 cells assessed as intracellular ROS level at 1 uM after overnight incubation by DCFH-DA staining based fluorescence assay relative to control; assay type: functional; outline: as §1
[5] = Growth inhibition of human EAhy926 cells assessed as mitochondrial activity measured after 72 hrs by MTT assay; assay type: cell-based; details: EA.hy 926, 72 h; outline: as §2
[6] = Growth inhibition of human HT-29 cells measured after 72 hrs by SRB assay; assay type: functional, cell-based; details: HT-29, 72 h
Outline: (§3)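 20000 cells/well treated after 1 day at 1, 5, 10, 25 μM, serum-free, for 3 days. Fixed with 50% TCA 1 h at 4 °C, stained 30 min with 0.4% sulforhodamine B in 1% acetic acid, rinsed with 1% acetic acid, dye dissolved in 10 mM Tris, absorbance 490 nm; triplicate; IC50 derived.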

[7] = Growth inhibition of differentiated human Caco2 cells measured after 72 hrs by SRB assay; assay type: cell-based; details: Caco-2, 72 h; outline: as §3
[8] = Antioxidant activity assessed as trolox equivalent of ferric ion reducing activity using Fe3+-TPTZ by measuring Fe2+-TPTZ formation after 4 mins by UV-vis spectrophotometry based FRAP assay; assay type: functional
Outline: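 FRAP reagent: 300 mM acetate buffer, 10 mM TPTZ in ethanol and 20 mM FeCl3 (in dilute HCl) combined 10:1:1, TPTZ and iron freshly made. Sample mixed 1:9 with reagent; absorbance 593 nm after 4 min. Expressed as trolox equivalents per μM from slope of linear plot versus analog concentration.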

CHO [9] = assay: Effect on oxidative stress in CHO cells assessed as intracellular ROS level at 1 uM after overnight incubation by DCFH-DA staining based fluorescence assay relative to control; assay type: functional, Cricetulus griseus; outline: as §1
[10] = Growth inhibition of undifferentiated human Caco2 cells assessed as mitochondrial activity measured after 72 hrs by MTT assay; assay type: functional, cell-based; details: Caco-2, 72 h; outline: as §2
[11] = Growth inhibition of human HT-29 cells assessed as mitochondrial activity measured after 72 hrs by MTT assay; assay type: functional, cell-based; details: HT-29, 72 h; outline: as §2
HT-29 [12] = assay: Effect on oxidative stress in human HT-29 cells assessed as intracellular ROS level at 10 uM after overnight incubation by DCFH-DA staining based fluorescence assay relative to control; assay type: functional; outline: as §1
EA.hy 926 [13] = assay: Effect on oxidative stress in human EAhy926 cells assessed as intracellular ROS level at 1 uM after overnight incubation by DCFH-DA staining based fluorescence assay relative to control; assay type: functional; outline: as §1
Caco-2 [14] = assay: Effect on oxidative stress in undifferentiated human Caco2 cells assessed as intracellular ROS level at 1 uM after overnight incubation by DCFH-DA staining based fluorescence assay relative to control; assay type: functional; outline: as §1
[15] = Growth inhibition of human EAhy926 cells measured after 72 hrs by SRB assay; assay type: cell-based; details: EA.hy 926, 72 h; outline: as §3
[16] = Growth inhibition of CHOK1 cells measured after 72 hrs by SRB assay; assay type: functional, cell-based; details: Cricetulus griseus, CHO-K1, 72 h; outline: as §3
[17] = Growth inhibition of undifferentiated human Caco2 cells measured after 72 hrs by SRB assay; assay type: functional, cell-based; details: Caco-2, 72 h; outline: as §3
[18] = Growth inhibition of differentiated human Caco2 cells assessed as mitochondrial activity measured after 72 hrs by MTT assay; assay type: cell-based; details: Caco-2, 72 h; outline: as §2
[19] = Antioxidant activity assessed as inhibition of DPPH radical activity at 1 uM measured after 30 mins under dark conditions by spectrophotometric analysis relative to control; assay type: functional
[20] = Solubility of the compound in serum-free DMEM assessed as compound concentration required for crystal formation measured after 1 day by microscopic analysis; assay type: physicochemical; details: 24 h
Outline: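 Compound at 0, 0.5, 1, 5, 10, 25 and 50 μM in serum-free DMEM incubated 1 day at 37 °C, 10% CO2, then examined for crystal formation.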

CHO [21] = assay: Effect on oxidative stress in CHO cells assessed as intracellular ROS level at 10 uM after overnight incubation by DCFH-DA staining based fluorescence assay relative to control; assay type: functional, Cricetulus griseus; outline: as §1

Row | Compound | Activity (Caco-2 [1]) [%] | Activity (EA.hy 926 [2]) [%] | pIC50 [3] | Activity (HT-29 [4]) [%] | pIC50 [5] | pIC50 [6] | pIC50 [7] | Activity [8] [µMequiv/µM] | Activity (CHO [9]) [%] | pIC50 [10] | pIC50 [11] | Activity (HT-29 [12]) [%] | Activity (EA.hy 926 [13]) [%] | Activity (Caco-2 [14]) [%] | pIC50 [15] | pIC50 [16] | pIC50 [17] | pIC50 [18] | inhibition [19] [%] | solubility [20] [µM] | further results
1 | COc1cc(/C=C/C(=O)/C=C(/C=C/c2ccc(OC(C)=O)c(OC)c2)NC2CCCCC2)ccc1OC(C)=O | 62 | 113 | 5.00 | 96 | < 4.60 | < 4.60 | < 4.60 | 0.04 | 89 | 5.01 | < 4.60 | 94 | 101 | 89 | < 4.60 | < 4.60 | 5.36 | < 4.60 | 0.01 | 5 (≈ 2.67 µg/mL) | Activity (CHO [21]): 122%
2 | COc1cc(/C=C/C(=O)/C=C(/C=C/c2ccc(O)c(OC)c2)NCC(C)C)ccc1O | 74 | 100 | < 4.60 | 91 | < 4.60 | 4.62 | < 4.60 | 0.89 | 104 | < 4.60 | 4.61 | 92 | 83 | 91 | < 4.60 | < 4.60 | < 4.60 | < 4.60 | 0.09 | 25 (≈ 10.6 µg/mL) | Activity (CHO [21]): 118%
3 | COc1cc(/C=C/C(=O)CC(=O)/C=C/c2ccc(OC(C)=O)c(OC)c2)ccc1OC(C)=O | 90 | 189 | < 4.60 | 79 | < 4.60 | < 4.60 | < 4.60 | 0.03 | 128 | < 4.60 | < 4.60 | 76 | 114 | 93 | < 4.60 | < 4.60 | < 4.60 | < 4.60 | 0 | 0.5 (≈ 0.226 µg/mL) | Activity (CHO [21]): 112%
4 | CC(C)CNC(=C\C(=O)/C=C/c1ccc(O)cc1)/C=C/c1ccc(O)cc1 | 82 | 119 | 4.75 | 77 | < 4.60 | 4.65 | < 4.60 | 0.19 | 109 | 4.64 | 4.70 | 75 | 100 | 100 | < 4.60 | 4.63 | 4.73 | < 4.60 | 0.02 | 25 (≈ 9.09 µg/mL) | Activity (CHO [21]): 97%
5 | COc1cc(/C=C/C(=O)/C=C(/C=C/c2ccc(OC(C)=O)c(OC)c2)NCC(C)C)ccc1OC(C)=O | 77 | 240 | < 4.60 | 95 | < 4.60 | < 4.60 | < 4.60 | 0.04 | 111 | < 4.60 | < 4.60 | 96 | 104 | 96 | < 4.60 | < 4.60 | < 4.60 | < 4.60 | 0 | 5 (≈ 2.54 µg/mL) | Activity (CHO [21]): 111%
6 | O=C(/C=C/c1ccc(O)cc1)CC(=O)/C=C/c1ccc(O)cc1 [BISDEMETHOXYCURCUMIN] | 83 | 103 | < 4.60 | 75 | < 4.60 | < 4.60 | < 4.60 | 0.28 | 101 | < 4.60 | < 4.60 | 69 | 92 | 98 | < 4.60 | < 4.60 | < 4.60 | < 4.60 | 0.02 | 25 (≈ 7.71 µg/mL) | Activity (CHO [21]): 105%
7 | CC(=O)Oc1ccc(/C=C/C(=O)/C=C(/C=C/c2ccc(OC(C)=O)cc2)NCC(C)C)cc1 | 85 | 53 | < 4.60 | 92 | < 4.60 | 4.65 | < 4.60 | 0.01 | 152 | < 4.60 | 4.86 | 99 | 60 | 102 | < 4.60 | < 4.60 | < 4.60 | < 4.60 | 0 | 25 (≈ 11.2 µg/mL) | Activity (CHO [21]): 142%
8 | CCC(C)NC(=C\C(=O)/C=C/c1ccc(O)c(OC)c1)/C=C/c1ccc(O)c(OC)c1 (stereo unspecified) | 66 | 184 | < 4.60 | 99 | < 4.60 | 4.65 | < 4.60 | 1.08 | 107 | < 4.60 | < 4.60 | 90 | 85 | 91 | < 4.60 | < 4.60 | < 4.60 | < 4.60 | 0.13 | 50 (≈ 21.2 µg/mL) | Activity (CHO [21]): 112%
9 | C=CCNC(=C\C(=O)/C=C/c1ccc(O)c(OC)c1)/C=C/c1ccc(O)c(OC)c1 | 76 | 267 | 5.13 | 99 | < 4.60 | 4.61 | < 4.60 | 1.14 | 115 | < 4.60 | < 4.60 | 84 | 124 | 89 | < 4.60 | < 4.60 | < 4.60 | < 4.60 | 0.1 | 25 (≈ 10.2 µg/mL) | Activity (CHO [21]): 104%
10 | CCC(C)NC(=C\C(=O)/C=C/c1ccc(O)cc1)/C=C/c1ccc(O)cc1 (stereo unspecified) | 102 | 414 | 4.88 | 76 | 4.66 | 4.81 | < 4.60 | 0.18 | 104 | 5.03 | 4.89 | 76 | 99 | 102 | < 4.60 | 4.82 | 5.24 | < 4.60 | 0.03 | 25 (≈ 9.09 µg/mL) | Activity (CHO [21]): 111%
11 | COc1cc(/C=C/C(=O)/C=C(/C=C/c2ccc(O)c(OC)c2)NC2CCCCC2)ccc1O | 63 | 191 | 4.61 | 80 | < 4.60 | < 4.60 | < 4.60 | 0.83 | 137 | < 4.60 | < 4.60 | 74 | 91 | 88 | < 4.60 | < 4.60 | 5.29 | < 4.60 | 0.13 | 25 (≈ 11.2 µg/mL) | Activity (CHO [21]): 122%
